# Source: ChEMBL document CHEMBL4665913, “Discovery of CA-4948, an Orally Bioavailable IRAK4 Inhibitor for Treatment of Hematologic Malignancies” (ACS Med Chem Lett, 2020)
# Experiments:
# [1] = Metabolic stability in mouse liver microsomes assessed as parent compound remaining at 1 uM measured upto 60 mins in presence of NADPH by LC-MS/MS analysis; type: ADME, Microsome; conditions: read-out: Stabilty
# [2] = Metabolic stability in rat liver microsomes assessed as parent compound remaining at 1 uM measured upto 60 mins in presence of NADPH by LC-MS/MS analysis; type: ADME, Microsome; conditions: read-out: Stabilty
# [3] = Metabolic stability in human liver microsomes assessed as parent compound remaining at 1 uM measured upto 60 mins in presence of NADPH by LC-MS/MS analysis; type: ADME, Microsome; conditions: read-out: Stabilty
# [4] = Initial plasma concentration in CD1 mouse at 3 mg/kg, iv by LC-MS/MS analysis; type: ADME, organism-based
# [5] = AUC (0 to t) in CD-1 mouse at 3 mg/kg, iv measured up to 24 hrs by LC-MS/MS analysis; type: ADME, organism-based; parameters: route intravenous, dose 3 mg/kg, time <=24; conditions: in vivo
# [6] = Volume of distribution in CD1 mouse at 3 mg/kg, iv measured up to 24 hrs by LC-MS/MS analysis; type: ADME, organism-based; conditions: in vivo
# [7] = Clearance in CD1 mouse at 3 mg/kg, iv measured up to 24 hrs by LC-MS/MS analysis; type: ADME, organism-based; conditions: in vivo
# [8] = Half life in CD1 mouse at 3 mg/kg, iv measured up to 24 hrs by LC-MS/MS analysis; type: ADME, organism-based; conditions: in vivo
# [9] = Cmax in CD1 mouse at 10 mg/kg, po measured up to 24 hrs by LC-MS/MS analysis; type: ADME, organism-based; parameters: route oral, dose 10 mg/kg, time <=24; conditions: in vivo
# [10] = AUC (0 to t) in CD-1 mouse at 10 mg/kg, po measured up to 24 hrs by LC-MS/MS analysis; type: ADME, organism-based; parameters: route oral, dose 10 mg/kg, time <=24; conditions: in vivo
# [11] = Tmax in CD1 mouse at 10 mg/kg, po measured up to 24 hrs by LC-MS/MS analysis; type: ADME, organism-based; conditions: in vivo
# [12] = Oral bioavailability in CD1 mouse at 10 mg/kg measured up to 24 hrs by LC-MS/MS analysis; type: ADME, organism-based; conditions: in vivo
# [13] = in vitro; conditions: human, Caco-2
# [14] = Initial plasma concentration in Wistar rat at 3 mg/kg, iv by LC-MS/MS analysis; type: ADME, organism-based
# [15] = Initial plasma concentration in dog at 1 mg/kg, iv by LC-MS/MS analysis; type: ADME, organism-based, Canis lupus familiaris
# [16] = AUC (0 to t) in Wistar rat at 3 mg/kg, iv measured up to 24 hrs by LC-MS/MS analysis; type: ADME, organism-based; parameters: route intravenous, dose 3 mg/kg, time <=24; conditions: in vivo
# [17] = AUC (0 to t) in dog at 1 mg/kg, iv measured up to 24 hrs by LC-MS/MS analysis; type: ADME, organism-based, Canis lupus familiaris; parameters: route intravenous, dose 1 mg/kg, time <=24; conditions: in vivo
# [18] = Volume of distribution in Wistar rat at 3 mg/kg, iv measured up to 24 hrs by LC-MS/MS analysis; type: ADME, organism-based; conditions: in vivo
# [19] = Volume of distribution in dog at 1 mg/kg, iv measured up to 24 hrs by LC-MS/MS analysis; type: ADME, organism-based, Canis lupus familiaris; conditions: in vivo
# [20] = Clearance in Wistar rat at 3 mg/kg, iv measured up to 24 hrs by LC-MS/MS analysis; type: ADME, organism-based; conditions: in vivo
# [21] = Clearance in dog at 1 mg/kg, iv measured up to 24 hrs by LC-MS/MS analysis; type: ADME, organism-based, Canis lupus familiaris; conditions: in vivo
# [22] = Half life in Wistar rat at 3 mg/kg, iv measured up to 24 hrs by LC-MS/MS analysis; type: ADME, organism-based; conditions: in vivo
# [23] = Half life in dog at 1 mg/kg, iv measured up to 24 hrs by LC-MS/MS analysis; type: ADME, organism-based, Canis lupus familiaris; conditions: in vivo
# [24] = Cmax in Wistar rat at 10 mg/kg, po measured up to 24 hrs by LC-MS/MS analysis; type: ADME, organism-based; parameters: route oral, dose 10 mg/kg, time <=24; conditions: in vivo
# [25] = Cmax in dog at 10 mg/kg, po measured up to 24 hrs by LC-MS/MS analysis; type: ADME, organism-based, Canis lupus familiaris; parameters: route oral, dose 10 mg/kg, time <=24; conditions: in vivo
# [26] = AUC (0 to t) in Wistar rat at 10 mg/kg, po measured up to 24 hrs by LC-MS/MS analysis; type: ADME, organism-based; parameters: route oral, dose 10 mg/kg, time <=24; conditions: in vivo
# [27] = AUC (0 to t) in dog at 10 mg/kg, po measured up to 24 hrs by LC-MS/MS analysis; type: ADME, organism-based, Canis lupus familiaris; parameters: route oral, dose 10 mg/kg, time <=24; conditions: in vivo
# [28] = Tmax in Wistar rat at 10 mg/kg, po measured up to 24 hrs by LC-MS/MS analysis; type: ADME, organism-based; conditions: in vivo
# [29] = Tmax in dog at 10 mg/kg, po measured up to 24 hrs by LC-MS/MS analysis; type: ADME, organism-based, Canis lupus familiaris; conditions: in vivo
# [30] = Oral bioavailability in Wistar rat at 10 mg/kg measured up to 24 hrs by LC-MS/MS analysis; type: ADME, organism-based; conditions: in vivo
# [31] = Oral bioavailability in dog at 10 mg/kg measured up to 24 hrs by LC-MS/MS analysis; type: ADME, organism-based, Canis lupus familiaris; conditions: in vivo
# [32] = Drug concentration in human OCI-LY3 cells xenografted SCID Beige mouse plasma at 25 mg/kg, po administered via gavage for 14 days and measured at 2 hrs post last dose by LC-MS/MS analysis; type: ADME, organism-based; conditions: time 14 day
# Procedure, shortened: (§1)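 Xenograft-bearing mice (OCI-Ly3) were given oral doses of 25, 50, 100 or 200 mg/kg once daily. Plasma and tumor were collected 2 h after the final dose on day 15. Results are reported as mean plasma concentration (ng/mL) and mean tumor concentration (ng/g) for each dose group.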
# [33] = Drug concentration in human OCI-LY3 cells xenografted SCID Beige mouse tumor at 25 mg/kg, po administered via gavage for 14 days and measured at 2 hrs post last dose by LC-MS/MS analysis; type: ADME, organism-based, Neoplasm; conditions: time 14 day, read-out: Ct; procedure, shortened: as §1
# [34] = Drug concentration in human OCI-LY3 cells xenografted SCID Beige mouse plasma at 50 mg/kg, po administered via gavage for 14 days and measured at 2 hrs post last dose by LC-MS/MS analysis; type: ADME, organism-based; conditions: time 14 day; procedure, shortened: as §1
# [35] = Drug concentration in human OCI-LY3 cells xenografted SCID Beige mouse tumor at 50 mg/kg, po administered via gavage for 14 days and measured at 2 hrs post last dose by LC-MS/MS analysis; type: ADME, organism-based, Neoplasm; conditions: time 14 day, read-out: Ct; procedure, shortened: as §1
# [36] = Drug concentration in human OCI-LY3 cells xenografted SCID Beige mouse plasma at 100 mg/kg, po administered via gavage for 14 days and measured at 2 hrs post last dose by LC-MS/MS analysis; type: ADME, organism-based; conditions: time 14 day; procedure, shortened: as §1
# [37] = Drug concentration in human OCI-LY3 cells xenografted SCID Beige mouse tumor at 100 mg/kg, po administered via gavage for 14 days and measured at 2 hrs post last dose by LC-MS/MS analysis; type: ADME, organism-based, Neoplasm; conditions: time 14 day, read-out: Ct; procedure, shortened: as §1
# [38] = Drug concentration in human OCI-LY3 cells xenografted SCID Beige mouse plasma at 200 mg/kg, po administered via gavage for 14 days and measured at 2 hrs post last dose by LC-MS/MS analysis; type: ADME, organism-based; conditions: time 14 day; procedure, shortened: as §1
# [39] = Drug concentration in human OCI-LY3 cells xenografted SCID Beige mouse tumor at 200 mg/kg, po administered via gavage for 14 days and measured at 2 hrs post last dose by LC-MS/MS analysis; type: ADME, organism-based, Neoplasm; conditions: time 14 day, read-out: Ct; procedure, shortened: as §1
# [40] = Fraction unbound in human OCI-LY3 cells xenografted SCID Beige mouse plasma at 200 mg/kg, po after 24 hrs by equilibrium dialysis method; type: ADME, organism-based; conditions: in vivo
# Procedure, shortened: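 Mouse plasma protein binding is the mean of 2 determinations. It was applied to the plasma exposures at 12 and 24 h in the OCI-Ly3 PK/PD study to estimate unbound plasma levels.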
compound,measurement,setting,value
Cc1cc(-c2nc(C(=O)Nc3cc4oc(N5CCOCC5)nc4nc3N3CCC(F)CC3)co2)ccn1,"remaining at 1 h, 1 µM",[1],50%
same,"remaining at 1 h, 1 µM",[2],68%
same,"remaining at 1 h, 1 µM",[3],69%
Cc1cc(-c2nc(C(=O)Nc3cc4oc(N5CCOCC5)nc4nc3N3CC[C@H](O)C3)co2)ccn1,"remaining at 1 h, 1 µM",[1],> 95%
same,"remaining at 1 h, 1 µM",[2],> 95%
same,"remaining at 1 h, 1 µM",[3],> 95%
same,C0,[4],788 ng/mL
same,AUC(0-t) at 24 h,[5],928 ng·h/mL
same,Vd,[6],5.57 L/kg
same,clearance,[7],52.2 mL/min/kg
same,half-life,[8],0.8 h
same,Cmax,[9],2530 ng/mL
same,AUC(0-t) at 24 h,[10],4490 ng·h/mL
same,Tmax,[11],0.3 h
same,bioavailability,[12],100%
same,"Papp A→B at 2 h, 10 µM",[13],21.9 ×10⁻⁶ cm/s
Cc1cc(-c2nc(C(=O)Nc3cc4oc(N5CCOCC5)nc4nc3N3CC[C@@H](O)C3)co2)ccn1 [EMAVUSERTIB],"remaining at 1 h, 1 µM",[1],> 95%
same,"remaining at 1 h, 1 µM",[2],> 95%
same,"remaining at 1 h, 1 µM",[3],> 95%
same,C0,[4],7480 ng/mL
same,C0,[14],27700 ng/mL
same,C0,[15],1960 ng/mL
same,AUC(0-t) at 24 h,[5],5270 ng·h/mL
same,AUC(0-t) at 24 h,[16],112000 ng·h/mL
same,AUC(0-t) at 24 h,[17],6060 ng·h/mL
same,Vd,[6],0.661 L/kg
same,Vd,[18],2 L/kg
same,Vd,[19],0.5 L/kg
same,clearance,[7],9.27 mL/min/kg
same,CL,[20],0.4 mL/min/kg
same,clearance,[21],3.1 mL/min/kg
same,half-life,[8],2.6 h
same,t1/2,[22],5.3 h
same,half-life,[23],2.6 h
same,Cmax,[9],6620 ng/mL
same,Cmax,[24],22100 ng/mL
same,Cmax,[25],12800 ng/mL
same,AUC(0-t) at 24 h,[10],12500 ng·h/mL
same,AUC(0-t) at 24 h,[26],171000 ng·h/mL
same,AUC(0-t) at 24 h,[27],86500 ng·h/mL
same,Tmax,[11],0.5 h
same,Tmax,[28],1.2 h
same,Tmax,[29],1.17 h
same,bioavailability,[12],71%
same,bioavailability,[30],46%
same,bioavailability,[31],100%
same,concentration at 336 h,[32],5080 ng/mL
same,concentration at 336 h,[33],2670 ng/g
same,concentration at 336 h,[34],11600 ng/mL
same,concentration at 336 h,[35],8290 ng/g
same,concentration at 336 h,[36],23300 ng/mL
same,concentration at 336 h,[37],17900 ng/g
same,concentration at 336 h,[38],39100 ng/mL
same,concentration at 336 h,[39],37000 ng/g
same,Cp(f),[40],49.3 ng/mL
same,"Papp A→B at 2 h, 10 µM",[13],8.9 ×10⁻⁶ cm/s
Cc1cc(-c2nc(C(=O)Nc3cc4oc(N5CCOCC5)nc4nc3N3CC[C@@H](F)C3)co2)ccn1,"remaining at 1 h, 1 µM",[1],88%
same,"remaining at 1 h, 1 µM",[2],95%
same,"remaining at 1 h, 1 µM",[3],95%
same,"Papp A→B at 2 h, 10 µM",[13],54.2 ×10⁻⁶ cm/s
Cc1cc(-c2nc(C(=O)Nc3cc4oc(N5CCOCC5)nc4nc3N3CC[C@@H](N)C3)co2)ccn1,"remaining at 1 h, 1 µM",[1],82%
same,"remaining at 1 h, 1 µM",[2],> 95%
same,"remaining at 1 h, 1 µM",[3],> 95%
same,"Papp A→B at 2 h, 10 µM",[13],1 ×10⁻⁶ cm/s
Cc1cc(-c2nc(C(=O)Nc3cc4oc(N5CCOCC5)nc4nc3N3CCC(O)CC3)co2)ccn1,"remaining at 1 h, 1 µM",[1],> 95%
same,"remaining at 1 h, 1 µM",[2],> 95%
same,"remaining at 1 h, 1 µM",[3],> 95%
same,"Papp A→B at 2 h, 10 µM",[13],13.5 ×10⁻⁶ cm/s
